Drawing on ChEMBL document CHEMBL3739314, “Discovery of Nanomolar Dengue and West Nile Virus Protease Inhibitors Containing a 4-Benzyloxyphenylglycine Residue” (J Med Chem, 2015), this text covers inhibition and IC50 for 28 molecules.

Activity calls are given as the source filed them. No cut-off for these calls is given here.

One assay concerns the target Trypsin (Homo sapiens) (UniProt P07477+P07478+P35030). The assay can be described thus: Inhibition of trypsin (unknown origin) using Boc-Val-Pro-Arg-AMC as substrate at 25 uM preincubated with protein for 15 mins followed by substrate addition by continuous fluorimetric assay relative to control.
In assay [1] the target is Prothrombin (Homo sapiens) (UniProt P00734). The assay can be described thus: Inhibition of thrombin (unknown origin) using Boc-Val-Pro-Arg-AMC as substrate at 25 uM preincubated with protein for 15 mins followed by substrate addition measured for 10 mins by continuous fluorimetric assay relative to control.
In a further assay the test system is West Nile virus. In words: Inhibition of West Nile virus NS2B-NS3 protease using 2-Abz-Gly-Leu-Lys-Arg-Gly-Gly-[…]-Tyr-NH2 as substrate at 50 uM preincubated with protein for 15 mins followed by substrate addition measured for 15 mins by FRET assay. A digest of the protocol: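 Linked WNV NS2B-NS3 protease (150 nM) was preincubated 15 min with inhibitor (50 μM final) in 50 mM Tris-HCl pH 9, 10% ethylene glycol, 0.0016% Brij 58. […] Percent inhibition was taken from the slope relative to the no-inhibitor control, in triplicate.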

Assay [2] is described as follows: Inhibition of West Nile virus NS2B-NS3 protease using 2-Abz-Gly-Leu-Lys-Arg-Gly-Gly-[…]-Tyr-NH2 as substrate preincubated with protein for 15 mins followed by substrate addition measured for 15 mins by FRET assay. A digest of the protocol: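 WNV NS2B-NS3 linked construct at 75 nM (40 nM in one case) in pH 9 Tris buffer, preincubated 15 min with eight inhibitor concentrations (ranges 0–1 up to 0–50 μM). Substrate was 50 μM, with FRET readout over 15 min. IC50 was fitted from triplicates.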

Assay [3] can be described thus: Inhibition of Dengue virus serotype-2 NS2B-NS3 protease using 2-Abz-Nle-Lys-Arg-Arg-Ser-(3-NO2)-Tyr-NH2 as substrate preincubated with protein for 15 mins followed by substrate addition measured for 15 mins by FRET assay. Also noted: species or system dengue virus type 2. A digest of the protocol:
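DENV-2 NS2B-NS3 linked construct at 30 nM (15 nM in some cases), same pH 9 Tris buffer, 15 min preincubation and FRET read-out. Eight inhibitor concentrations spanned 0–1, 0–2, 0–6 or 0–50 μM, with substrate at 50 μM. IC50 was fitted from triplicates.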

The term inhibition denotes the change of the read-out against control, counted positive when it falls. A word on the IC50: it is the concentration needed to halve the response being measured. The low end stands for greater potency in that assay, the high end for weaker potency in that assay. For the molecule `CC(C)(C)c1ccc(COc2ccc([C@@H](NC(=O)[C@H](CCCCN)NC(=O)[C@H](CCCNC(=N)N)NC(=O)c3cc4sccc4s3)C(N)=O)cc2)cc1`, the inhibition entry (at Trypsin (Homo sapiens); in assay [1]) was “inactive” throughout. The inhibition in the assay with West Nile virus stood at 94.1%. Further, the IC50 in assay [2] was found to be 15900 nM; in assay [3], 157 nM.

As to `N=C(N)NCCC[C@H](NC(=O)c1cccs1)C(=O)N[C@@H](CCCCN)C(=O)N[C@@H](C(N)=O)c1ccc(OCC(=O)c2ccc(Br)cc2)cc1`, the inhibition against Trypsin (Homo sapiens) stood at 59%; with West Nile virus it was 99.4%. Moreover, the inhibition entry in assay [1] is “inactive”. The values for the IC50 in assay [2] and in assay [3] were 487 nM and 148 nM, respectively.

Turning to `CC(C)(C)c1ccc(COc2ccc([C@@H](NC(=O)[C@H](CCCCN)NC(=O)[C@H](CCCNC(=N)N)NC(=O)c3sccc3Cl)C(N)=O)cc2)cc1`, the inhibition result (on Trypsin (Homo sapiens); in assay [1]) was “inactive” throughout. The inhibition with West Nile virus worked out at 85.2%. The same molecule registered an IC50 in assay [3] of 121 nM.

Turning to `N=C(N)NCCC[C@H](NC(=O)c1sccc1Cl)C(=O)N[C@@H](CCCCN)C(=O)N[C@@H](C(N)=O)c1ccc(OCc2ccc(Cl)cc2)cc1`, the inhibition entry (at Trypsin (Homo sapiens); in assay [1]) was “inactive” each time. Besides, the inhibition in the assay on West Nile virus came to 99.3%. The results for the IC50 in assay [2] and in assay [3] were 821 nM and 120 nM, respectively.

Turning to `N=C(N)NCCC[C@H](NC(=O)c1cc2sccc2s1)C(=O)N[C@@H](CCCCN)C(=O)N[C@@H](C(N)=O)c1ccc(OCc2ccc(Cl)cc2)cc1`, the inhibition entry (at Trypsin (Homo sapiens); in assay [1]) was “inactive” throughout. Besides, the inhibition in the assay with West Nile virus was 93.8%. Also, the midpoint of inhibition in assay [3], the IC50, lay at 170 nM.

With `N=C(N)NCCC[C@H](NC(=O)c1nccs1)C(=O)N[C@@H](CCCCN)C(=O)N[C@@H](C(N)=O)c1ccc(OCc2c(Cl)cccc2Cl)cc1`, the inhibition result (at Trypsin (Homo sapiens); in assay [1]) was “inactive” throughout. The inhibition with West Nile virus was 99.1%. Besides, the IC50 in assay [2] stood at 166 nM; in assay [3], 50 nM.

Consider `N#Cc1ccc(COc2ccc([C@@H](NC(=O)[C@H](CCCCN)NC(=O)[C@H](CCCNC(=N)N)NC(=O)c3ccccc3)C(N)=O)cc2)cc1`, for which the inhibition in assay [1] is under 30%; in the assay with West Nile virus it was 99.9%. The half-inhibitory concentration (IC50) in assay [2] came out at 213 nM; in assay [3] it was 399 nM.

`COc1cccc(COc2ccc([C@@H](NC(=O)[C@H](CCCCN)NC(=O)[C@H](CCCNC(=N)N)NC(=O)c3nccs3)C(N)=O)cc2)c1`: the inhibition result (at Trypsin (Homo sapiens); in assay [1]) was “inactive” in each case. Moreover, in the assay on West Nile virus, the inhibition came out at 100%. Moreover, the IC50 in assay [2] amounted to 273 nM; in assay [3], 47 nM.

Take `N=C(N)NCCC[C@H](NC(=O)c1cscn1)C(=O)N[C@@H](CCCCN)C(=O)N[C@@H](C(N)=O)c1ccc(OCc2ccccc2)cc1`: the inhibition is under 30% in assay [1] and 100% in the assay with West Nile virus. In addition, the IC50 in assay [2] was 348 nM; in assay [3] it was 173 nM.

On to `N=C(N)NCCC[C@H](NC(=O)c1cc2sccc2s1)C(=O)N[C@@H](CCCCN)C(=O)N[C@@H](C(N)=O)c1ccc(OCc2ccccc2C(F)(F)F)cc1`, for which the inhibition entry (on Trypsin (Homo sapiens); in assay [1]) was “inactive” each time. Besides, in the assay with West Nile virus, the inhibition was determined as 97.5%. The molecule further returned an IC50 in assay [3] of 197 nM.

In the case of `N=C(N)NCCC[C@H](NC(=O)c1ccc(Cl)s1)C(=O)N[C@@H](CCCCN)C(=O)N[C@@H](C(N)=O)c1ccc(OCc2ccc(Cl)cc2)cc1`, the inhibition entry (on Trypsin (Homo sapiens); in assay [1]) was “inactive” each time. Further, the inhibition with West Nile virus was 99.6%. The IC50 in assay [2] worked out at 371 nM; in assay [3], 111 nM.

In the case of `N=C(N)NCCC[C@H](NC(=O)c1ccccc1)C(=O)N[C@@H](CCCCN)C(=O)N[C@@H](C(N)=O)c1ccc(OCc2ccc(Br)cc2)cc1`, the figures for the inhibition (in assay [1]; in the assay with West Nile virus) were under 30% and 99.2%, respectively. For the same molecule, the IC50 was 308 nM in assay [2] and 236 nM in assay [3].

`N=C(N)NCCC[C@H](NC(=O)c1cc2ccccc2s1)C(=O)N[C@@H](CCCCN)C(=O)N[C@@H](C(N)=O)c1ccc(OCc2ccccc2C(F)(F)F)cc1`: the inhibition result (at Trypsin (Homo sapiens); in assay [1]) was “inactive” throughout. In addition, the inhibition in the assay on West Nile virus turned out to be 93.1%. This molecule also registered an IC50 in assay [3] of 243 nM.

In the case of `N=C(N)NCCC[C@H](NC(=O)c1cccs1)C(=O)N[C@@H](CCCCN)C(=O)N[C@@H](C(N)=O)c1ccc(OCc2ccc(F)cc2)cc1`, the inhibition entry (on Trypsin (Homo sapiens); in assay [1]) was “inactive” throughout. Further, the inhibition with West Nile virus was found to be 101%. Also, the IC50 in assay [2] was 216 nM; in assay [3], 61 nM.

On to `N=C(N)NCCC[C@H](NC(=O)c1ccccc1)C(=O)N[C@@H](CCCCN)C(=O)N[C@@H](C(N)=O)c1ccc(OCc2ccc(Cl)c(Cl)c2)cc1`, for which the inhibition in assay [1] is under 30%; in the assay on West Nile virus it was 97.8%. For the same molecule, the IC50 in assay [2] was 615 nM; in assay [3], 177 nM.

On to `COc1cccc(COc2ccc([C@@H](NC(=O)[C@H](CCCCN)NC(=O)[C@H](CCCNC(=N)N)NC(=O)c3ccccc3)C(N)=O)cc2)c1`, for which the inhibition in assay [1] is under 30%; with West Nile virus, 99%. The IC50 came out at 804 nM in assay [2] and 147 nM in assay [3].

Consider `N=C(N)NCCC[C@H](NC(=O)c1ccco1)C(=O)N[C@@H](CCCCN)C(=O)N[C@@H](C(N)=O)c1ccc(OCc2ccccc2)cc1`, for which the inhibition in assay [1] was under 30%; in the assay on West Nile virus, 98.1%. The IC50 in assay [2] turned out to be 507 nM; in assay [3], 479 nM.

For the molecule `N=C(N)NCCC[C@H](NC(=O)c1cc(-c2ccccc2)cs1)C(=O)N[C@@H](CCCCN)C(=O)N[C@@H](C(N)=O)c1ccc(OCc2ccccc2)cc1`, the inhibition was under 30% in assay [1] and 98.6% in the assay on West Nile virus. Moreover, the IC50 in assay [2] stood at 398 nM; in assay [3], 304 nM.

Consider `N=C(N)NCCC[C@H](NC(=O)c1cc2ccccc2s1)C(=O)N[C@@H](CCCCN)C(=O)N[C@@H](C(N)=O)c1ccc(OCc2c(Cl)cccc2Cl)cc1`, for which the inhibition entry (on Trypsin (Homo sapiens); in assay [1]) was “inactive” each time. For the same molecule, the inhibition in the assay with West Nile virus turned out to be 95.9%. In assay [3], this molecule showed an IC50 of 183 nM.

Consider `N=C(N)NCCC[C@H](NC(=O)c1ccccc1)C(=O)N[C@@H](CCCCN)C(=O)N[C@@H](C(N)=O)c1ccc(OCc2ccc(F)cc2)cc1`, for which the inhibition was under 30% in assay [1] and 100% with West Nile virus. For the same molecule, the IC50 was 349 nM in assay [2] and 196 nM in assay [3].

In the case of `N=C(N)NCCC[C@H](NC(=O)C1CCC1)C(=O)N[C@@H](CCCCN)C(=O)N[C@@H](C(N)=O)c1ccc(OCc2ccccc2)cc1`, the inhibition is under 30% in assay [1] and 98% in the assay with West Nile virus. The IC50 in assay [2] came out at 434 nM; in assay [3], 631 nM.

On to `N=C(N)NCCC[C@H](NC(=O)c1ccsc1)C(=O)N[C@@H](CCCCN)C(=O)N[C@@H](C(N)=O)c1ccc(OCc2ccccc2)cc1`, for which the inhibition in assay [1] is under 30%; with West Nile virus it was 98.2%. The IC50 in assay [2] was determined as 490 nM; in assay [3], 179 nM.

`N=C(N)NCCC[C@H](NC(=O)c1nccs1)C(=O)N[C@@H](CCCCN)C(=O)N[C@@H](C(N)=O)c1ccc(OCc2ccccc2)cc1`: the inhibition in assay [1] is under 30%; in the assay on West Nile virus it was 98.8%. Moreover, the IC50 in assay [2] is 158 nM; in assay [3], 99 nM.

As to `N=C(N)NCCC[C@H](NC(=O)c1ccccc1F)C(=O)N[C@@H](CCCCN)C(=O)N[C@@H](C(N)=O)c1ccc(OCc2ccccc2)cc1`, the results for the inhibition (in assay [1]; in the assay with West Nile virus) were under 30% and 100%, respectively. Further, the IC50 in assay [2] was determined as 1290 nM; in assay [3], 340 nM.

Take `N=C(N)NCCC[C@H](NC(=O)/C=C/c1ccc(Cl)cc1)C(=O)N[C@@H](CCCCN)C(=O)N[C@@H](C(N)=O)c1ccc(OCc2ccccc2)cc1`: the inhibition in assay [1] was under 30%; with West Nile virus, 99.4%. Further, the IC50 in assay [2] was determined as 368 nM; in assay [3], 721 nM.

In the case of `N=C(N)NCCC[C@H](NC(=O)c1ccccc1)C(=O)N[C@@H](CCCCN)C(=O)N[C@@H](C(N)=O)c1ccc(OCc2ccc(C(F)(F)F)cc2)cc1`, the inhibition is under 30% in assay [1] and 99.7% in the assay on West Nile virus. Moreover, the values for the IC50 in assay [2] and in assay [3] were 224 nM and 69 nM, respectively.

For `N=C(N)NCCC[C@H](NC(=O)c1ccc(-c2cccs2)s1)C(=O)N[C@@H](CCCCN)C(=O)N[C@@H](C(N)=O)c1ccc(OCc2ccccc2)cc1`, the inhibition in assay [1] was under 30%; in the assay with West Nile virus it was 100%. In addition, the IC50 in assay [2] worked out at 430 nM; in assay [3] it was 375 nM.

As for `N=C(N)NCCC[C@H](NC(=O)C1CC1)C(=O)N[C@@H](CCCCN)C(=O)N[C@@H](C(N)=O)c1ccc(OCc2ccccc2)cc1`, the inhibition in assay [1] was under 30%; in the assay on West Nile virus, 100%. For the same molecule, the 50% inhibitory concentration (IC50) was 1660 nM in assay [2] and 805 nM in assay [3].
